Consider 38 variants from the RNAGym collection of RNA variant scans (doi:10.1126/science.aae0568).

Variants at the floor of the assay were thinned out.

B1: tRNA (parent)
chain: GUUCCGUUGGCGUAAUGGUAACGCGUCUCCCUCCUAAGGAGAAGACUGCGGGUUCGAGUCCCGUACGGAACG

The data set covers variants of B1. Description: yeast fitness relative to wild type (ratio to wild type); higher = fitter; tRNA-Arg(CCU), competitive growth, 37 C, YPD. In a few lines:
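Gene amplicons from the start population and from each of six end populations were read by 100-nucleotide paired-end sequencing. Those end populations came from pooled Saccharomyces cerevisiae strains carrying tRNA-Arg(CCU) gene variants at the native locus, competed in YPD at 37°C for 24 hours. Fitness relative to wild type was worked out from changes in genotype frequencies. Genotypes needed ≥ 100 starting reads, and estimates < 0.5 were set to 0.5.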
Consider GCUCCGUUGGCGUAAUGGUAACGCGUCUCCCUCCUAAGGAGAAGACCGCGGGUUCGAGUCCCGUACCGAACG, for which the yeast fitness came to 0.719.
For the variant GUUCCGUUGGCGUAAUGGUAACGCGUCUCGCUUCUAAGGAGAAGACUGCGGGUUCGACUCCCGAACGGAACG, the yeast fitness was 0.56.
In the case of GUUCCGUUGGCGUAAUGGUAACGCGUCUCCGUCAUAAGGAGAAGACUGCGGGUUUGAGCCCCGUACGGAACG, the yeast fitness was at most 0.5.
The same measure for GUUCCGUUGACGUAAUGGUAACGCAUCUCCCUCCUAAGGAGAAGACUGCGGGUUCGAGUCCUGUACGGAACG: at most 0.5; for GUUCCGUUGGCGUAAUGGUAUCGCGUCUCCCUGCUAAGGAGGAAACUGCGGGUUCGAGUCCCGUACGGAACG: 0.541.
The same measure for GUUCCGUUGCCGUAAUGGUAACGCCUCUCCCUCCUAAGGAGAAGACUGCGGGUUCGAGUCCCGUACGGAACG: 0.615; for GUUCCGUUGGCGUAAUGCUAACGCGUCUCCCUCCUAAGGAGAAGACAGCGGGUUCGAGUCCCGUACGGAUCG: at most 0.5.
Then GUCCCGUUGGCGUAAUGGAAAUGCGUCUCCCUCCUAAGGAGAAGACUGCGGGUUCGAGUCCCGUACGGAACG, with 0.558; and GUUCCGUUGCCGUAAUGGUAACGCGUCUCCCUCCUAAGGAGAAGACCGCGGGUUCGAGUCCCGUACCGAACG, with 0.536.
As to GUUCCGUUGGCGUGAUGGUAACGCGUAUCCCUCCUAAGGAGAAGACUGCGGGUGCGAGUCCCGUACGGAACG, the yeast fitness is at most 0.5.
The same measure for GUUCCGUUCGCGUAAUGGUUACGCGUCUCCCUCCUAAGGAGAAGACUGCGGGUUCGAGUCCCGUACGGAACG: 0.667; for GUUCCGUUGGCGUAAUAGUAACGCGUCUCCCUGCUAAGGAGAAGACUGCGGGUUCGAGUCCCGUAUGGAACG: at most 0.5; for GUUCCGUUGGCGUAAUGGUUACGCGUCUCCCUCCUAAGGAGAAGACUGCGGGUUCGAGUCACGUACGGAACG: 0.646.
Turning to GUUCCGAUGGCGUAAUGGUAACGCGUCUUCCUCCUAAGGAGAAGACUGCGGGUUCGAGUCUCGUACGCAACG, the yeast fitness stood at 0.582.
The same measure for GUUCCGAUGGCGUAAUGGUAACGCGUCUCCCUCUUAAGGAGAAGACUGAGGGUUCGAGUCCCGUACGGAACG: at most 0.5.
GUUCCGUUGGCGUAAUGGUAACGCGUCUCCCUCCUAAGGAGUCGACUGGGGGUUCGAGUCCCGUCCGGAACG: the yeast fitness is at most 0.5.
Take GUUCCGUUGGCGUAAUGGUAACGCGUCUCCCUCCUAAGGAGAAGACCGCGGGUCCGAGUCCCGUACGGAACG: the yeast fitness was 0.843.
Consider GUUCGGUUGGCGUAAUGGUAACGCGUCUCCCUCCUAAGGAGAAGACUGCGGGUUUGAGUCCCGUACGGUACG, for which the yeast fitness is at most 0.5.
For GUUCCCUUGGCGUAAUGGUAGCGCGUCUCCCUCCUAAGGAGAAGACUGCGGGUUCGCGUCCCGUACGGAACG, the yeast fitness is at most 0.5.
Then GUUCCGUUGGGGUAAUGGUAACGCGACUCCCUCCUAAGGAGAAGACUGCGGGAUCGAGUCCCGUACGGAACG, with at most 0.5; and GUUACGUUGGCGUAGUAGUAACGCGUCUCGCUCCUAAGGAGAAGACUACGGGCUCGAGUCCUGUACGGAACG, with at most 0.5; and GUUCCGUUGGCAUAAGGGUAACGCGUCUCCCUCCUAAGGAGAAGACUACGGGUUCGAGUCCCGUACGAAACG, with 0.705.
The same measure for GUUCCGUUAGCGUAAUGGUAACGCGUCACCCUCCUAAGGAGAAGGCUGCGGGUUCGAGUCCCGUACGGAACG: 0.645.
The same measure for GUUCCGUUGGCGUAACGGUAACGCGUCUCCCUCCUAAGGAGAAGACUGCGGGUUCGAGUCUCGUACGGAACG: 0.93; for GUUCCGUUGGCGUAAUGCUAACGCGUGUCCCUCCUAAGGAGAAGACUACGGGUUCGAGUCCCGUAGAGAACG: at most 0.5; for GUUCUGUUGGCGUAAUGGUAACGCGUCUCCCUCCGAAGGAGAAGACAACGGGUUCGAGUCCCGUUCGGAACG: 0.557.
For GUUCGGUUGGCGUAAUGGUAACGCGUCUAUCUCCAAAGGAGAAGACUGCGGGUUGCAGUCCCGUACGGAACG, the yeast fitness is at most 0.5.
As for GUUCCGUUGGCGUAAUGGUAACGCGUCUCCCUCCUAAGGAGAAGACUGCGGGUCCGAGGCCCGUACGGAGCG, the yeast fitness worked out at 0.615.
Then GUUCCGUUGGCGUAAUGGUAACGCGUCUCCCUCCUAAGGAGAGGACUGCGGGUUCGCGUCCCGUUCGGAACG, with 0.511; and GUUCCGUUGGCGUAAAGGUAGCGCGUGUCCCUCCUAAGGAGAAGAUUGCGGGUUCGAGUCCCGUACGGAACG, with 0.566.
On to GUGCUGUUGGCGUAAUGGUAACGCGUCUCUCUCCUAAGGUGAAGACUGUGGGUUCGAGUCCCGUACGGAACG, for which the yeast fitness is at most 0.5.
Then GUUCCGUUGGCGUAUUGGUAACGCGUCUCCCUCCUAAGGUGAAGACUGCGGGUUCGAGUCCCGUACGCAACG, with 0.627.
Take GUUCCGUUGGCGUAAUGCUAAAGCGUCUUCCUCCUAAGGAGAAGCCUGCGGGUUCGAGUCCCGUACGGUACG: the yeast fitness was at most 0.5.
Consider GUUCCGUUGGCGUAAUGGUUACGCCUCUCCCUCCUAAGGAGAAGACUGGGGGUUCGAGUCCCGUCCGGAUCG, for which the yeast fitness was at most 0.5.
With GUUCGGUUGGCGUAAUGGUAACGCGCCUCCCUCCUAAGGAGGAGACUGCGGGUUCGGGUCUCGUACGGAACG, the yeast fitness is at most 0.5.
The same measure for GUUCCGUUGGCGUAAUGGUAACGCGUCUCCCACCUAAGGUGAAGACUGCGGGUUCGAGUCCCGUACGGAACG: 0.774; for GUUCCGGUGGCCUAAUGGUAACCCGUCUGCCUCCUAAGGAGAAGACUGCGGGUUCGAGUCCCGUACGGAACG: 0.739; for GUUCCGUUAGCGUAAUGGUAACGCGUGUACCUCCUAAGGAGAAGACUGGGGGUUCGAGUCCCGUACGGAACG: at most 0.5.
